Screening results from PubChem BioAssay.
MC4R ag barr: activates human MC4R beta-arrestin recruitment; P32245; U2OS MC4R beta-arrestin complementation, luminescence; percent of melanotan II response, DMSO zero; activation, % at 8.9 µM; actives 0.98% (n = 360,000);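 active means activation above a per-plate cutoff, the mean activation of sample wells on that plate plus 3 SD, cut at about 8% in these data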
HTR2A ag: mouse HTR2A agonism via beta-arrestin recruitment. P35363. CHO-K1 mHTR2A beta-arrestin complementation, luminescence; percent of 30 µM serotonin response. activation, % at 7.6 µM. actives 0.66% (n = 360,000). AID 624169;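 active means activation above a run cutoff, the mean activation of all tested compounds plus 3 SD, cut at about 14% in these data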;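 further: 0% = plate median of compound wells and 100% = 30 µM serotonin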
Target sequence (P35363 whole entry, looked up): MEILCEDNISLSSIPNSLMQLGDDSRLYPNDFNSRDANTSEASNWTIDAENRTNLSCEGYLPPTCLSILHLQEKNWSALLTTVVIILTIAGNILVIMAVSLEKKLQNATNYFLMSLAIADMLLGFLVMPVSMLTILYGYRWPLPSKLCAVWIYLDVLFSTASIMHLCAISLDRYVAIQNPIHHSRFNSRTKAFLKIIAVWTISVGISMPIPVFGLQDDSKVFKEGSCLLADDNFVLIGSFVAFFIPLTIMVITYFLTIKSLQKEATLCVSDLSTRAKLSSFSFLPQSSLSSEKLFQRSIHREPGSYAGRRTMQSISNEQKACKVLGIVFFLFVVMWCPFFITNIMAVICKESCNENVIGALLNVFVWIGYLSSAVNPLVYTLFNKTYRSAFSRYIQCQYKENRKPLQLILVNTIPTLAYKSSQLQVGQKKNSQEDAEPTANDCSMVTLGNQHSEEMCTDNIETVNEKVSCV
FXN GAA850 act: frataxin GAA850 promoter activation | HEK293 lucGAA850 FXN promoter luciferase reporter, 24 h; percent of 10 µM SAHA response | activation, % at 6 µM | actives 0.56% (n = 360,000);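 active means activation above the average of all compounds screened plus 3 SD, cutoff fixed separately per campaign, cut at about 7.5% in these data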;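 further: 0% = DMSO wells and 100% = 10 µM SAHA wells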
AHR activator: activates the human aryl hydrocarbon receptor | P35869 | AHR-responsive luciferase reporter cells, luminescence | activation, % at 5 µM | actives 2.5% (n = 320,000) | AID 2796; in the data active means activation above about 47%;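 further: 0% = vehicle wells and 100% = reference agonist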
MC4R antagonist: blocks human MC4R cAMP signaling. P32245. MC4R-expressing cells, MTII-stimulated cAMP, LANCE TR-FRET. inhibition, % at 6.5 µM. actives 0.48% (n = 360,000). AID 540295;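 active means inhibition above its plate's cutoff, the mean of tested wells on that plate plus 3 SD, cut at about 29% in these data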;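 further: 0% = Melanotan II alone and 100% = Melanotan II plus saturating MCL0020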
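Material: U2OS-MC4R stable cell line | Reagent: Melanotan II challenge after compound preincubation | Doses: One concentration, 6.5 µM nominal | Incubation: 30-min compound preincubation, 1-h Melanotan II challenge, 1-h detection, room temperature | Signal: TR-FRET cAMP assay | Replicates: One well per compound, no replicates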
Numbers without * were called inactive; . = no result shown. Compounds with a hit are over-represented: about 4.7% of the library has one in this group of screens.

SMILES	MC4R ag barr	HTR2A ag	FXN GAA850 act	AHR activator	MC4R antagonist
CC1(C)CC2CC(C)(CN2C(=O)c2cc(-c3ccc(O)cc3)on2)C1 (stereo not given)	8.9*	7	1	-2	-8
Cc1cc(NC(=S)NC(=O)C2CC2)ccc1Br	-2	-2	5	106*	2
c1ccc(-n2nnc(-c3nccs3)n2)cc1	0	-1	5	54*	0
O=CNc1c(Cl)cc2c(c1Cl)Cc1cc([N+](=O)[O-])ccc1-2	-2	-2	-2	.	10
CCOc1ccc(-c2nnc(SCC(=O)Nc3ccc4c(c3)c3ccccc3n4CC)n2N)cc1	30*	-3	-3	11	-6
CCN(CC)S(=O)(=O)c1ccc2[nH]c(=O)cc(C(=O)Nc3ccccc3N3CCOCC3)c2c1	-1	-2	-1	0	7
CCOC(=O)N1CCC(N2CCCC(C(=O)c3cc(C)c(OC)c(C)c3)C2)CC1 (stereo not given)	0	-3	0	1	6
CCC(=O)N(Cc1ccco1)c1nc(C(=O)Nc2ccc(Cl)cc2)c(C)s1	-1	-3	4	74*	3
Cc1ccc(/C=C(\C#N)C(=O)Nc2c(C)cccc2C)s1	-1	6	0	0	12
Cc1cc(C)nc(NC(=NCCc2c[nH]c3ccccc23)NC(=O)Nc2ccccc2)n1	-2	4	-2	52*	11
COc1ccc(OC)c2sc(NNC(=O)C3COc4ccccc4O3)nc12 (stereo not given)	-6	7	0	57*	18
CCC1NC(=O)c2cccnc2-n2c1nc1cc(F)ccc1c2=O (stereo not given)	-1	-3	1	.	-2
Cc1cc(-n2c(SCc3ccccc3F)nc3n[nH]c(C)c3c2=N)ccc1Cl	-1	-10	2	55*	10
NC(=O)CC1C(=O)N(c2ccccc2)C(=S)N1NC(=O)c1ccc(Br)cc1 (stereo not given)	-2	-1	4	-1	4
COc1cc(C)c2c(c1OC)C(=O)CC2	-1	-4	2	.	-2
CCc1ccc(Nc2ncccc2C#N)cc1	-1	-4	1	52*	4
O=C(CC(=O)c1cccs1)c1ccncc1	-3	-5	3	.	-5
CN(Cc1ccccc1)C(=O)c1ccc(NC(=O)Cc2ccc(NC(=O)C3CCN(S(=O)(=O)c4cccc([N+](=O)[O-])c4)CC3)cc2)cc1	-3	-5	0	.	9
COc1cccc(-n2cnc3scc(-c4cccs4)c3c2=O)c1	0	1	2	29	17
COc1ccc(CN2C(=O)C(CC(=O)NCCc3ccccn3)CC(C(=O)N3CCCCCC3)=C2C)cc1 (stereo not given)	.	-1	.	.	.
COc1ccc(CCC(=O)NCCS(=O)(=O)N2CCN(c3ccc(OC)cc3)CC2)cc1	0	10	-2	0	27
Cc1cc(=O)[nH]c2sc(C(=O)N3c4ccccc4CC3C)c(N)c12 (stereo not given)	-2	6	-1	3	10
CCOc1ccc(NC(=O)NC(=O)N(C)S(=O)(=O)c2ccc(C)cc2)cc1	-1	3	3	2	-1
COc1ccccc1NC(=O)c1cccc2c(Br)cccc12	2	-1	0	53*	3
c1ccc2nc(-c3nc4ccccc4o3)ccc2c1	0	4	-4	90*	-1
SMILES	MC4R ag barr	HTR2A ag	FXN GAA850 act	AHR activator	MC4R antagonist
Cn1cc(CN2CCC(C(=O)NC(c3ccc(-c4ccccc4)cc3)c3cnccn3)CC2)c2ccccc21 (stereo not given)	3	-3	-3	.	7
CC1(C)CC(=O)C=C(c2ccc(-c3ccc(OC(F)(F)F)cc3)cc2)C1=O	-1	3	0	.	19
O=C(C[C@H]1C/C=C\C[C@H](NC(=O)OCC2c3ccccc3-c3ccccc32)C(=O)O[C@H](c2ccccc2)CNC1=O)N[C@H](CO)Cc1ccccc1	26*	0	-1	6	0
O=S(=O)(Nc1c(O)ccc2ccccc12)c1ccc(F)cc1	0	6	0	55*	9
COc1ccc(OC)c(Nc2nc(NCc3ccco3)nc(N)c2[N+](=O)[O-])c1	5	-2	2	62*	-3
Cc1ccc2cccc(CC(=O)NN)c2c1	1	0	-2	.	-2
Fc1cccc(/C=N/Nc2ccc(Cl)nn2)c1	12*	-7	4	15	-2
CCOC(=O)c1oc2ccc(S(=O)(=O)Nc3ccc4c(c3)n(C)c(=O)n4C)cc2c1C	-1	1	1	0	-4
CC(C)CCN(C(=S)NC(=O)C1CCCCC1)c1c(N)n(Cc2ccccc2)c(=O)[nH]c1=O	1	0	-2	-3	28
Cc1cc(C(=O)CCC(=O)NCc2ccccc2F)c(C)s1	0	0	0	3	-10
Cc1ccc(NC(=O)c2cc(S(=O)(=O)N3CCc4ccccc43)cn2C)cc1C	0	-3	-1	7	13
COc1ccc(/C=N/c2c(-c3ccc(OC)cc3)nc3n2CCS3)cc1	-3	1	0	-1	-11
Fc1ccc(NC(=S)Nc2cc(-c3ccccc3)[nH]n2)cc1Cl	4	-2	1	53*	24
COc1ccc(NC(=O)C2c3ccccc3OCC(=O)N2CCc2ccccc2)cc1 (stereo not given)	.	2	.	.	.
Nc1ccc(-c2nc3c(Cl)c(N)ccc3[nH]2)cc1	-3	2	-4	60*	-16
N#Cc1c(SCC(=O)OCc2ccccc2)nsc1SCC(=O)OCc1ccccc1	-2	1	1	5	9
Cc1ccc(NC(=O)c2cc([N+](=O)[O-])ccc2N2CCCC2)cc1	-2	-5	-1	30	0
O=C(NC1CCCCC1)C(c1ccc(C(F)(F)F)cc1)n1c(=O)c(-c2ccccc2)nc2ccccc21 (stereo not given)	.	-5	.	.	.
O=C(Nc1ccc(F)cc1F)c1csc(-c2ccncc2)n1	2	0	3	51*	20
COc1ccc(-c2ccc3oc(-c4ccsc4)cc3c2)cc1	-1	-6	1	57*	6
COc1ccccc1/C=N/NC(=S)Nc1cccnc1	-1	0	0	59*	19
COc1ccc(OC)c(CC(=O)Nc2ccc3c(c2)c(=O)n(C)n3Cc2cccc(C(F)(F)F)c2)c1	-1	-5	-2	.	12
C=CCNc1nc(NCCO)nc(N2CCCC2)n1	-2	-2	2	65*	3
COc1ccccc1CNC(=O)COC(=O)COc1ccccc1Cc1ccccc1	0	3	0	2	7
Cc1ccc(C(=O)ONC(=O)c2ccc(Cl)cc2)cc1[N+](=O)[O-]	2	-5	-2	55*	6
COc1ccc(Cl)cc1NC(=O)c1[nH]c(C)c(C(C)=O)c1C	-1	-1	4	68*	-4
Cc1ccc(C)c(OCCC(=O)Nc2cccc(S(=O)(=O)N3CCCCC3)c2)c1	2	4	0	1	6
CC(C)(C)CC(=O)Nc1nnc(C(F)(F)F)s1	-1	3	-1	-1	4
COc1ccccc1CNCC(=O)N1CC(=O)Nc2ccccc21	-1	-1	2	60*	7
